High-throughput results (PubChem BioAssay)
GRIN3A LBD mod: modulates the human NR3A ligand-binding domain; 340,000 tested, 2.5% active; NR3A LBD differential scanning fluorimetry, Tm shift; 0% = protein alone, 100% = glycine-bound protein; Tm shift relative to glycine control, % at 25 µM;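 active means melting temperature shift of at least 10% of the positive control shift, at one fixed dose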
Beta apoptosis: beta cell apoptosis inhibition | 300,000 tested, 0.8% active | INS-1E cytokine-induced death, ATP luminescence, 48 h; percent of positive-control rescue, neutral wells zero | protection from apoptosis, % (no concentration beside the values);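 active means Every replicate reaches about 75%, or at least half do and their mean reaches it too, limit read from the data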;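 further: 0% = cytokine-treated negative control wells and 100% = positive control rescue; higher means more ATP so stronger rescue from cytokine killing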
PREPL inhibitor: human PREPL enzyme inhibition. AID 2751. 320,000 tested, 0.68% active. recombinant PREPL, fluorescence polarization activity-based probe. Q4J6C6. inhibition, % at 5.96 µM; in the data active means inhibition above about 43%;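 further: 0% = enzyme with DMSO and 100% = wells lacking enzyme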
Target sequence (Q4J6C6 whole entry, looked up): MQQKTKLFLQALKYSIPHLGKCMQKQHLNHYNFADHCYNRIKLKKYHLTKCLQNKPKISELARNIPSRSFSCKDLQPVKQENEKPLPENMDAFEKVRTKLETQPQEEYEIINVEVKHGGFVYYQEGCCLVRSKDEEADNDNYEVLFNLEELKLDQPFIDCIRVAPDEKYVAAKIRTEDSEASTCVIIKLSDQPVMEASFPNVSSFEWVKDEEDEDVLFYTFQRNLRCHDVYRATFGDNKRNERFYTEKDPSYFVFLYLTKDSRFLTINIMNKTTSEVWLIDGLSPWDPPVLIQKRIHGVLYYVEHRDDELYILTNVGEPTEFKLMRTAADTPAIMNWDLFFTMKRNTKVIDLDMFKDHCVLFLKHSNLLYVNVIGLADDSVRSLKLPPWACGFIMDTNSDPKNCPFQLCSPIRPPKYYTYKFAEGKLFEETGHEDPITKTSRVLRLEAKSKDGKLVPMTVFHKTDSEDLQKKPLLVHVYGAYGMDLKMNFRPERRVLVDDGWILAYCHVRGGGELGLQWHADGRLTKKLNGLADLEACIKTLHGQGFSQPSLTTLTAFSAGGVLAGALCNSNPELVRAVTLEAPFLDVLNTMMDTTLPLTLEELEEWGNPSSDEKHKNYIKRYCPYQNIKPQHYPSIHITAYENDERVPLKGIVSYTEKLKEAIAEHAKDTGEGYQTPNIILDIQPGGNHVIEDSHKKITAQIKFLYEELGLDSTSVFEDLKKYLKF
T cruzi inh: T. cruzi replication inhibition | T. cruzi beta-gal in NIH3T3, luminescence, 90 h | inhibition, % (no concentration beside the values) | 300,000 tested, 1.4% active | AID 1885;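 active means mean inhibition across valid replicates above about 55%, limit read from the data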;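 further: signal also drops with host cell toxicity which is not excluded here; 0% = plate median of DMSO wells and 100% = zero luminescence signal; higher percent means less beta-gal luminescence so fewer parasites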
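System: Mouse NIH/3T3 fibroblasts infected with β-gal-expressing T. cruzi Tulahuen C4 | Quantity: NIH/3T3 cells, 5,000 per well | Reagent: 5000 reporter trypomastigotes per well | Dosing: Compound pinned at 50 nL/well, DMSO | Schedule: 3 h host attachment, then at least 90 h co-culture | Detection: GalScreen luminescence, 60 min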
CSC inhib: blocks cancer stem cells | inhibition, % at 7.5 µM | 300,000 tested, 1.1% active | AID 2717 | cancer stem cell-like cells viability, luminescence; in the data active means inhibition above about 75%; tested in HMLE shEcad cells
CHOP inh: blocks CHOP induction under ER stress; CHO-K1 CHOP-promoter luciferase, tunicamycin-induced, 15-18 h; inhibition, % at 10 µM; 220,000 tested, 3.8% active;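 active means compounds that reduced the stress-induced luciferase reporter signal by more than about 70% of percent inhibition, limit read from the data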;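 further: 0% = tunicamycin plus vehicle and 100% = wells without tunicamycin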
Numbers without * were called inactive. This is a sample that favours compounds with a hit; in the whole collection about 6.7% have one here.

How did Nc1c(C(=O)NCc2ccco2)c2nc3ccccc3nc2n1CCN1CCCCC1 do in these assays?
Beta apoptosis: 2.1; PREPL inhibitor: 17.5; T cruzi inh: 69.0*; CSC inhib: 29.2; CHOP inh: 49.5

How did Cc1ccccc1NP(=O)(Oc1ccccc1F)Oc1ccccc1F do in these assays?
GRIN3A LBD mod: 11.2*; Beta apoptosis: -3.9; PREPL inhibitor: 1.1; T cruzi inh: 3.3; CSC inhib: 1.7; CHOP inh: -22.9

Results for CCOC(=O)c1c(C)n(Cc2ccco2)c2ccc(OC)cc12 ?
GRIN3A LBD mod: 1.2; Beta apoptosis: -7.2; PREPL inhibitor: 13.6; T cruzi inh: 22.3; CSC inhib: -2.5; CHOP inh: 45.4

What do the screens show for `Cc1cc(/C=C2\C(=O)NC(=O)N(Cc3ccccc3Cl)C2=O)c(C)n1-c1ccc(C(=O)O)cc1`?
GRIN3A LBD mod: 2.9; Beta apoptosis: 2.9; PREPL inhibitor: -4.0; T cruzi inh: -5.2; CSC inhib: 8.4; CHOP inh: 0.7

How did NC(=O)c1cn(C2OC(CO)C(O)C2O)c2ncnc(N)c12 (stereo not given) do in these assays?
GRIN3A LBD mod: 2.6; PREPL inhibitor: 4.2; T cruzi inh: 57.2*; CSC inhib: -5.0; CHOP inh: 105.3*

How did Cc1ccc(/C=C2\C(=O)NC(=O)N(CCc3ccc(F)cc3)C2=O)s1 do in these assays?
GRIN3A LBD mod: 3.2; Beta apoptosis: -7.8; PREPL inhibitor: 7.3; T cruzi inh: -16.4; CSC inhib: 9.5; CHOP inh: -25.5

Results for CC(C)=CCc1c(O)cc2c(c1O)C(=O)CC(c1ccc(O)cc1)O2 (stereo not given) ?
GRIN3A LBD mod: 26.3*; PREPL inhibitor: -1.6; T cruzi inh: -9.9; CSC inhib: 98.6*; CHOP inh: 76.6*

What do the screens show for `CN(C)c1ccc(/C=C/C=C2/C(=O)NC(=O)N(c3ccccc3)C2=O)cc1`?
GRIN3A LBD mod: 2.4; T cruzi inh: -5.7; CHOP inh: 83.9*

Results for CCN(CC)CCCN=C(C)c1c(O)n(C2CCCCC2)c(=O)[nH]c1=O ?
GRIN3A LBD mod: 2.5; Beta apoptosis: -3.5; PREPL inhibitor: 1.0; T cruzi inh: 65.1*; CHOP inh: 6.0

Results for C/C(=N\NC(=O)c1ccccc1O)c1c(O)n(C2CCCCC2)c(=O)[nH]c1=O ?
GRIN3A LBD mod: 12.9*; Beta apoptosis: -3.5; PREPL inhibitor: 5.8; T cruzi inh: -26.4; CSC inhib: -6.7

Results for CCCCn1c(O)c(C(C)=Nc2ccc(OCC)cc2)c(=O)[nH]c1=O ?
GRIN3A LBD mod: 0.9; Beta apoptosis: 4.1; PREPL inhibitor: -1.5; T cruzi inh: 8.6; CSC inhib: -2.3; CHOP inh: 95.4*

What do the screens show for `O=C(NCc1cccnc1)Nc1ccc([N+](=O)[O-])cc1`?
GRIN3A LBD mod: -4.5; Beta apoptosis: 81.1*; PREPL inhibitor: 5.8; T cruzi inh: 2.1; CSC inhib: -0.8

What do the screens show for `O=C(Nc1ccc(Cl)c(Cl)c1)c1ccco1`?
GRIN3A LBD mod: 5.3; Beta apoptosis: 1.8; PREPL inhibitor: -24.4; T cruzi inh: -17.5; CSC inhib: 27.5

Results for COc1ccc2c(c1OC)C(=O)OC2c1c(O)n(Cc2ccc(F)cc2)c(=O)[nH]c1=O (stereo not given) ?
GRIN3A LBD mod: 12.1*; PREPL inhibitor: 0.3; T cruzi inh: -28.3; CHOP inh: -11.3

What do the screens show for `CCCNC(=O)c1c(N)n(Cc2ccco2)c2nc3ccccc3nc12`?
GRIN3A LBD mod: -10.1; Beta apoptosis: -12.0; PREPL inhibitor: 15.9; T cruzi inh: 4.4; CSC inhib: 6.1; CHOP inh: 83.0*

Results for Cc1cccc(OP(=O)(NCc2ccccc2)Oc2cccc(C)c2)c1 ?
GRIN3A LBD mod: 16.6*; Beta apoptosis: 5.9; PREPL inhibitor: -0.1; T cruzi inh: 13.7; CSC inhib: 11.4; CHOP inh: 64.8

Results for O=C1NC(=O)N(c2ccccc2)C(=O)/C1=C/C=C/c1ccco1 ?
GRIN3A LBD mod: -2.2; Beta apoptosis: -2.6; PREPL inhibitor: 3.6; T cruzi inh: -17.5; CSC inhib: 88.2*; CHOP inh: -14.9

What do the screens show for `CCOC(=O)c1c(-c2ccc(OC)cc2)oc2ccc(OC(=O)N(C)C)cc12`?
GRIN3A LBD mod: 1.4; Beta apoptosis: 2.5; PREPL inhibitor: 16.0; T cruzi inh: 18.8; CSC inhib: 76.1*; CHOP inh: 9.3

Results for CC(C)CCn1c(N)c(C(=O)NCc2cccs2)c2nc3ccccc3nc21 ?
GRIN3A LBD mod: 17.5*; Beta apoptosis: -13.0; PREPL inhibitor: 0.7; T cruzi inh: inconclusive; CSC inhib: 76.8*; CHOP inh: 95.5*

How did CCCCn1c(O)c(C(=O)/C=C/c2ccc3c(c2)OCO3)c(=O)[nH]c1=O do in these assays?
GRIN3A LBD mod: 2.0; PREPL inhibitor: -3.2; T cruzi inh: -17.3; CSC inhib: -5.9; CHOP inh: 29.2

Results for CN1C(=O)C(c2ccc([N+](=O)[O-])cc2[N+](=O)[O-])C(=O)N(C)C1=O ?
GRIN3A LBD mod: 10.0*; Beta apoptosis: -6.5; PREPL inhibitor: 1.0; T cruzi inh: -8.1; CSC inhib: -3.9

How did CCCCNC(=O)c1c(N)n(CCCOC)c2nc3ccccc3nc12 do in these assays?
GRIN3A LBD mod: -9.7; Beta apoptosis: -11.3; PREPL inhibitor: 13.9; T cruzi inh: 20.1; CSC inhib: -18.3; CHOP inh: 93.1*

How did O=C(/C=C/c1c[nH]c2ccccc12)c1c(O)n(CCc2ccccc2)c(=O)[nH]c1=O do in these assays?
GRIN3A LBD mod: -2.1; Beta apoptosis: -7.9; PREPL inhibitor: 11.0; T cruzi inh: -16.5; CSC inhib: 16.2; CHOP inh: 45.1

What do the screens show for `CCCCn1c(=O)c(C(=O)Nc2nnc(C(C)C)s2)c(O)c2ccccc21`?
Beta apoptosis: 0.9; PREPL inhibitor: -3.6; T cruzi inh: -1.7; CSC inhib: 26.8; CHOP inh: 52.0

What do the screens show for `COCCCn1c(N)c(C(=O)OCCOC)c2nc3ccccc3nc21`?
GRIN3A LBD mod: 0.0; Beta apoptosis: -2.0; PREPL inhibitor: 1.5; T cruzi inh: -8.2; CSC inhib: 2.0; CHOP inh: -19.2

What do the screens show for `CC(C)(C)c1ccc(CSc2cnn(C(C)(C)C)c(=O)c2Cl)cc1`?
GRIN3A LBD mod: -2.0; Beta apoptosis: 109.8*; PREPL inhibitor: 4.9; T cruzi inh: -11.6; CSC inhib: 32.5

Results for C=CCNC(=S)Nc1ccc(OC(=O)Nc2ccc(Cl)c(Cl)c2)cc1 ?
GRIN3A LBD mod: 20.7*; CHOP inh: 22.3

How did COc1cc2c(cc1OC)C13CCN4C=C5CCOC6CC(=O)N2C1C6C5CC43 (stereo not given) do in these assays?
GRIN3A LBD mod: 1.4

Results for Cc1ccc(-n2c(C)cc(/C=C3/C(=O)NC(=O)N(C)C3=O)c2C)cc1 ?
GRIN3A LBD mod: -2.4; Beta apoptosis: 2.0; PREPL inhibitor: 13.7; T cruzi inh: 3.6; CHOP inh: 23.9

Results for COc1ccc(/C=C/C(=O)c2c(O)n(CCC3=CCCCC3)c(=O)[nH]c2=O)cc1 ?
GRIN3A LBD mod: 0.8; Beta apoptosis: -5.4; PREPL inhibitor: -1.2; T cruzi inh: -7.8; CSC inhib: 119.5*; CHOP inh: 80.6*
